Target: T1, B31 DBPA (Borreliella burgdorferi, UniProt O50917)
T1 sequence (O50917 24-191): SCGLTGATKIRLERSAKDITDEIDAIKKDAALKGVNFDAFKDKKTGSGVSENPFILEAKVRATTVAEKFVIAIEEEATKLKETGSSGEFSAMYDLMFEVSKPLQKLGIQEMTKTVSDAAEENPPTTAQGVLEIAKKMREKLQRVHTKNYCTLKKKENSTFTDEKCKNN
Test: NMR control titration for non-specific TEMPO-DBPA interactions
Format: binding, Borrelia burgdorferi
Conditions: similar protein-to-ligand ratios as TEMPO-labeled heparin dp6
How it was run: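 Samples of 400 μL held 150 to 200 μM ¹⁵N-labelled B31 WT DBPA in 50 mM NaH₂PO₄, pH 6.5, 150 mM NaCl. The DBPA construct was a His-tagged fusion expressed in E. coli BL21(DE3) in M9 medium, Ni-affinity purified and cleaved with USP2. Amide ¹H transverse relaxation was measured with delays of 1, 4.5, 8, 11.5, 15 and 18.5 ms.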

## CC1(C)CC(N)CC(C)(C)N1[O] [4-amino-TEMPO]
  changes in transverse relaxation rates of the protein: no significant changes
